Experimental data as given in article PMC3158287 (Nature chemical biology, 2011).

Key:
HCT-116 p21^−/− cells = experiment: Cell viability assay, HCT-116 p21-/-; assay type: cell-based, human; details: GI50 after 48 h
In short: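 HCT-116 p21+/+ and p21−/− cells were seeded in 96-well plates and rested 24 h. A time-zero plate was read with CellTiter-Blue (resazurin) after 90 min at 37 °C, fluorescence 544 nm ex / 590 nm em. Serially diluted test compound was added as 4× solution. Viability was re-read at 48 h and GI50 derived. For coadministration, 10 μM 25-OHC was added with test compound at 250 nM or 10 nM.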

OSBP [1] = biological target: T1, OSBP (Homo sapiens, UniProt P22059); experiment: OSBP localization by immunofluorescence microscopy, HCT-116; assay type: cell-based; details: HCT-116 cells, 4 h; 5 μM schweinfurthin A, 10 nM OSW-1, 20 nM cephalostatin 1
T1 sequence (P22059 1-807): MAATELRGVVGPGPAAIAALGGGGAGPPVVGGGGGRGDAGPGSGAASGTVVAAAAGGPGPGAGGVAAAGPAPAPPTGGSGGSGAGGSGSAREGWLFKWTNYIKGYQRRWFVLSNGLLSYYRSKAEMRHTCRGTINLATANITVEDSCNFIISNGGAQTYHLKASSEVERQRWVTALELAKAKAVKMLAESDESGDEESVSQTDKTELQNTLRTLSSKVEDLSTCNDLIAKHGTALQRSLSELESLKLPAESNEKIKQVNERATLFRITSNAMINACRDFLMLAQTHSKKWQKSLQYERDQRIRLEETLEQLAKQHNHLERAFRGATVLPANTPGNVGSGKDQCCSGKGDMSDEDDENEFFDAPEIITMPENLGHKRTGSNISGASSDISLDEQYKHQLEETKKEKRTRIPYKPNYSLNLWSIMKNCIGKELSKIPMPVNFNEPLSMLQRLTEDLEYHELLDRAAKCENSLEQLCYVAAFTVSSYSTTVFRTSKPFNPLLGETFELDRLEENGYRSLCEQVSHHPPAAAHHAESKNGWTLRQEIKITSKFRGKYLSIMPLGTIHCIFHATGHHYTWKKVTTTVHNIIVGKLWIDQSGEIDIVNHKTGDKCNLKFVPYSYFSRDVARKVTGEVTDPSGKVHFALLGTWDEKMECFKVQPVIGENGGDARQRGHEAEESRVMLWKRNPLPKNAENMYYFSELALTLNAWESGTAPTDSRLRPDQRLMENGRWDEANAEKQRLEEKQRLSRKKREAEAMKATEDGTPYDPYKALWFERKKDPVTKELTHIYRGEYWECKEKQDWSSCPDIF
In short: (§1)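 Cells on coverslips were grown 72 h, then given test compound or vehicle (4 h for HCT-116). They were fixed 10 min in 3.7% formaldehyde/PBS and permeabilised 5 min in 0.5% Triton X-100. Blocking used Image-iT FX, then 1% BSA/PBS. Rabbit anti-OSBP (N-terminus) and mouse anti-p230 were applied overnight at 4 °C, then Alexa Fluor secondaries for 60 min with Hoechst 33258. Imaging was by confocal microscopy.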

[2] = test system: ceramide labeling in HCT-116 cells; experiment: Ceramide labeling, [3H]serine pulse labeling, HCT-116; assay type: cell-based, human; details: range of concentrations
ORP4L-Myc-His = biological target: T2, ORP4L-Myc-His (Homo sapiens, UniProt Q969R2); experiment: [3H]25-OHC charcoal-dextran binding assay, ORP4L-Myc-His
T2 sequence (Q969R2 1-916): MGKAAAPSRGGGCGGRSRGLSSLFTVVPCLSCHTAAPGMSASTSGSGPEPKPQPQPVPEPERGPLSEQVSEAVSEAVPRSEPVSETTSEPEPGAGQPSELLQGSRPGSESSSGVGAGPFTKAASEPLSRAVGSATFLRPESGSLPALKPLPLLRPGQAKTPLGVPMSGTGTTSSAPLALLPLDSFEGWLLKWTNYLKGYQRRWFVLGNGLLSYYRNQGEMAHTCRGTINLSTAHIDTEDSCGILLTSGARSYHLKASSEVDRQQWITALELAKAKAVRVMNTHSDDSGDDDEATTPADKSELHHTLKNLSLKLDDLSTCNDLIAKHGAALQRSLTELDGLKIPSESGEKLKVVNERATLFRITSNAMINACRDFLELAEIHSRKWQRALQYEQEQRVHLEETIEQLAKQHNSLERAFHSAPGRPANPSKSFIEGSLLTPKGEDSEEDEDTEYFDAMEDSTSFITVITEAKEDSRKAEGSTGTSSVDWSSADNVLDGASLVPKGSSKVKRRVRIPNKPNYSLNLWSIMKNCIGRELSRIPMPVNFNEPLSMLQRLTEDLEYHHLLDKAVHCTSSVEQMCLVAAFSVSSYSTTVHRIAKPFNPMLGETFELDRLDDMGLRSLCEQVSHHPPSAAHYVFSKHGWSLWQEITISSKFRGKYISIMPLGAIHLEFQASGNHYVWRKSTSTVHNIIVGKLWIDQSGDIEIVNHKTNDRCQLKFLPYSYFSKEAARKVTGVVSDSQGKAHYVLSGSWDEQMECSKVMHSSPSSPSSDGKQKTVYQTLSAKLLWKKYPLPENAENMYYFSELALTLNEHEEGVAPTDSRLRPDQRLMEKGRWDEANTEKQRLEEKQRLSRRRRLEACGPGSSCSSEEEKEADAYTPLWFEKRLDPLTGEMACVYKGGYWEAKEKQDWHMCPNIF

OSBP [3] = biological target: T1, OSBP; experiment: OSBP localization by immunofluorescence microscopy, A549; assay type: cell-based; details: A549 cells
In short: as §1

CERT = CERT protein amount in treated cells; assay type: cell-based, human; details: GI90 concentration, HCT-116 or A549 cells
OSBP-Myc-His = biological target: T3, OSBP-Myc-His (Homo sapiens, UniProt P22059); experiment: [3H]25-OHC charcoal-dextran binding assay, wild-type OSBP-Myc-His; details: read-out: Ki, OSBP-Myc-His; competition with 20 nM [3H]25-OHC; mean ± s.d.
T3 sequence (P22059 1-807): T1 sequence (P22059 1-807)

[4] = test system: HeLa cells overexpressing ORP4L; experiment: Overexpression-viability assay, ORP4L-Myc-His; assay type: cell-based, human; details: 48 h, versus lacZ
[5] = test system: HCT-116 p21^−/− cells stably transfected with shOSBP or shNT; experiment: OSBP shRNA knockdown and dose-shift experiment; assay type: cell-based, human; details: 72 h
In short: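 HCT-116 p21−/− cells were stably transfected with OSBP-targeting or nontargeting shRNA in the pSIREN-RetroQ vector. […] Values are mean ± s.d. of 3–4 experiments, compared with shNT cells by two-tailed Student's t-test.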

Structure (SMILES)	p21^−/− selectivity of growth inhibition (HCT-116 p21^−/− versus wild-type) (HCT-116 p21^−/− cells)	OSBP localization (OSBP [1])	Effect on ceramide labeling [2]	Ki (ORP4L-Myc-His; read-out: Ki, ORP4L-Myc-His, competition with 20 nM [3H]25-OHC, mean ± s.d.) [nM]	OSBP localization (OSBP [3])	Amount of CERT protein (CERT)	Ki (OSBP-Myc-His) [nM]	Desensitization factor by ORP4L overexpression (relative GI30) [4]	Sensitization by OSBP shRNA knockdown (GI50 shift shOSBP vs shNT) [5]	Factor by which affinity for ORP4L is lower than affinity for OSBP (ORP4L-Myc-His; ratio of Ki values ORP4L / OSBP)
COc1ccc(C(=O)O[C@H]2[C@H](O[C@@H]3[C@@H](OC(C)=O)[C@H](O[C@H]4C[C@H]5[C@@H]6CC=C7C[C@@H](O)CC[C@]7(C)[C@H]6CC[C@]5(C)[C@@]4(O)[C@H](C)C(=O)CCC(C)C)OC[C@@H]3O)OC[C@@H](O)[C@@H]2O)cc1 [OSW-1]	selectively growth-inhibitory	localize to a perinuclear position that did not localize with p230	no effect	54 ± 11	dispersal or vesiculation of OSBP	not affected	26	2–5	–	–
CC(C)=CCC/C(C)=C/Cc1c(O)cc(/C=C/c2cc(O)c3c(c2)C[C@@H]2C(C)(C)[C@H](O)[C@H](O)C[C@@]2(C)O3)cc1O [schweinfurthin A]	selectively growth-inhibitory	accumulate at perinuclear positions with a large degree of co-localization with the trans-Golgi marker p230	–	–	–	–	–	2–5	nine	~ 40
